Screening data: PubChem, Broad Institute
RAD52 anneal inh = inhibitors of human RAD52 DNA annealing. P43351. hit rate 0.46% among 360,000. recombinant RAD52 DNA annealing, FRET fluorescence. inhibition, % at 18.7 µM;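 active means every replicate showing at least 50% inhibition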
S100A4 inh HTS = S100A4-myosin IIA interaction inhibition | P26447 | hit rate 0.14% among 360,000 | S100A4/TAMRA-MyoIIA peptide fluorescence polarization | inhibition, % at 10.7 µM;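 active means mean inhibition of at least 70% across replicates, with every replicate also reaching that level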
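Material: S100A4 monomer (human). Medium: Calcium-containing HEPES buffer, pH 7.2. Probe or stimulus: labelled myosin peptide probe, 5 nM. Compound dosing: one concentration per compound. Timing: polarization read 5 min after assay mix addition, stable 5–60 min. Benchmarks: DMSO as neutral control, TFP as positive control.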
AF4-AF9 inh = MLL-AF4/AF9 protein interaction inhibition; inhibition, % at 10 µM; AID 651704; AlphaScreen, biotin-AF4 peptide binding to FLAG-AF9; P42568; hit rate 0.47% among 350,000;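 active means every replicate reaching a set inhibition limit, whatever the replicate mean, cut at about 25% in these data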;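 further: 0% = plate neutral control median and 100% = total signal loss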
ERAP1 HTS inh = blocks human ERAP1 aminopeptidase activity; recombinant ERAP1, Leu-AMC fluorescence, 60 min; inhibition, % at 10.7 µM; hit rate 0.15% among 340,000; AID 652197;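 active means mean replicate inhibition of at least 30%, or all replicates individually reaching that 30% level; inactive means mean below 30% and not every replicate reaching it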;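 further: 0% = neutral control wells and 100% = L-leucinethiol positive control wells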
GSIS activator = GLuc luminescence reporter in INS-1E cells, primary screen for activators of glucose-dependent secretion of insulin; activation, % at 16.6 µM; hit rate 0.61% among 370,000; INS-1E GLuc reporter insulin secretion, 2-3 h;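 active means lowest replicate activation of at least 40%, so every replicate reaches that level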;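 further: 0% = median of neutral control wells and 100% = median of IBMX positive control wells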
An asterisk follows results filed as active; . = no result given; ! = not confirmed by another sample. A selection: hits, their analogues and other compounds. The true share with any hit is near 1.5%.

SMILES	RAD52 anneal inh	S100A4 inh HTS	AF4-AF9 inh	ERAP1 HTS inh	GSIS activator
COc1ccc(S(=O)(=O)Nc2ccc3c(c2)C(=O)N([C@@H](C)CO)C[C@H](C)[C@@H](CN(C)S(=O)(=O)c2cn(C)cn2)OCCCC[C@H](C)O3)cc1	3	-5	-1	1	0
CC(C)C[C@H](NC(=O)c1[nH]cnc1C(=O)N[C@@H](Cc1ccccc1)C(=O)OC(C)(C)C)C(=O)OC(C)(C)C	-9	2	2	.	-21
NC(=O)CSc1nc(-c2ccccc2)c(-c2ccccc2)o1	.	.	.	.	73*
Cn1c(/C(C#N)=C/c2ccc(O)cc2)nc2ccccc21	-22	-7	7	3	42*
COc1ccc2c3c([nH]c2c1)[C@H](CO)N(Cc1ccccc1OC)CC31CN(S(C)(=O)=O)C1	.	.	-2	.	6
COc1ccc(CN2CC3(CCN(C(=O)C4CCOCC4)CC3)c3c(n(C)c4cc(OC)ccc34)[C@@H]2CO)cc1	-91	-3	-3	0	-14
CCC(=O)N1CCC2(CC1)CN(S(=O)(=O)c1ccccc1)[C@H](CO)c1[nH]c3cc(OC)ccc3c12	1	-4	-2	-3	-5
O=C(Nc1ccccc1)Nc1ccc2c(c1)[C@H]1C[C@@H](CC(=O)N3CCOCC3)O[C@H](CO)[C@H]1O2	.	.	.	.	12
CCCCCc1ccc(OCCC[n+]2ccccc2)c(CCCCC)c1	44	10	20	.	192*
CCOC(=O)c1nc(-c2ccccc2)oc1N(C)C	.	.	.	.	84*
O=C(C[C@@H]1C=C[C@H](NC(=O)Nc2cc(F)ccc2F)[C@@H](CO)O1)NCc1ccccn1	8	1	-3	-2	10
COc1ccccc1N(CC(=O)Nc1ccccc1C(=O)NC(C)C)S(C)(=O)=O	-12	-1	.	3	1
O=C1CNC[C@@H]2[C@@H](c3ccc(C#CC4CCCC4)cc3)[C@H](CO)N12	9	-12	1	1	17
COc1ccc(C(=O)N(C)C2(C)CCS(=O)(=O)C2)cc1OC (stereo not given)	-8	184*	-44	3	1
CN(C)CCCN(C(=O)c1ccc(S(=O)(=O)N(C)Cc2ccccc2)cc1)c1nc2cc3c(cc2s1)OCO3	-5	-2	16	1	-47
COc1cc(/C=N/Nc2cc(C)nc(NS(=O)(=O)c3ccc(C)cc3)n2)ccc1O	-17	3	-2	0	46*
COC(=O)c1ccc(CNC(=O)CSc2nc3ccccc3[nH]2)cc1	-25	5	-1	0	79*
COc1ccc2oc(C(=O)NCC(c3ccco3)N(C)C)c(C)c2c1 (stereo not given)	-22	15	35*	2	0
CN1Cc2c(N3CCOCC3)nc3sc(C#N)c(N)c3c2CC1(C)C	8	19	5	0	.
CC(C)Nc1nc(SCC(=O)Nc2ccccc2)nc(N2CCOCC2)n1	.	.	.	.	-25
O=C1C=C(O)c2cccc(O)c2C1=O	3	1	0	10	.
O=C(Nc1ccc(C(F)(F)F)cc1)N1[C@@H]2CNC[C@H]1C2c1ccc(-c2ccc(F)cc2)cc1 (stereo not given in full)	61*	-13	-5	0	-18
Cc1ccc(S(=O)(=O)N2CCN(C(=O)c3ccc4c(c3)OCO4)CC2)cc1	-10	-2	-3	0	-4
COc1ccc(NC(=O)c2sc3nc(N4CCOCC4)c4c(c3c2N)CC(C)(C)OC4)c(OC)c1	-7	4	-3	0	127*
CC1CCN(Cc2cc(=O)oc3cc(O)c(Cl)cc23)CC1	-36	10	-2	60*	0
COc1ccc(C(=O)c2ccc(OC)c(OC)c2)cc1	.	.	.	.	56*
N#Cc1cccc(-c2ccc(C3[C@@H]4CN(C(=O)Nc5ccccc5)C[C@H]3N4)cc2)c1 (stereo not given in full)	3	14	-7	-2	9
C[C@@H]1CN([C@H](C)CO)C(=O)c2cc(N(C)C)ccc2O[C@H]1CN(C)Cc1ccc(Cl)c(Cl)c1	-3	-28	28*	-5	-41
COc1ccccc1CCn1cnc(-c2ccc(F)cc2)c1CC(C)C	-18	1	12	-1	120*
COc1ccccc1/C=N/Nc1cc(C)nc2ccc(C)cc12	-5	-9	5	3	26
